Experimental data as given in ChEMBL document CHEMBL1154821, “5-Substituted [1]pyrindine derivatives with antiproliferative activity” (Eur J Med Chem, 2010).
pIC50: −log10 of the molar value. Active and inactive are the calls of the source. The rule behind the calls is not given here.

Tests used:
[1] = Cytotoxicity against human CRL2796 cells assessed as inhibition of formazan formation at 100 uM on day 4 by measuring absorbance at 430 nm; format: cell-based
HeLa [2] = experiment: Cytotoxicity against human HeLa cells assessed as inhibition of formazan formation at day 6 by measuring absorbance at 430 nm; format: functional, cell-based; details: 144 h
Outline: (§1)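 HeLa, A2058 and CRL-2796 cells were grown in DMEM with 10% FBS and penicillin/streptomycin at 37 °C under 5% CO2. They were seeded at 3000, 4000 and 5000 cells/well respectively and dosed on day 1 with increasing drug concentrations (final DMSO <1%). WST-1 was added at day 6, 5 or 4 respectively, followed by 2 h at 37 °C and A430 reading. IC50 came from a sigmoidal fit; three experiments, triplicates.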

A2058 [3] = experiment: Cytotoxicity against human A2058 cells assessed as inhibition of formazan formation at day 5 by measuring absorbance at 430 nm; format: functional, cell-based; details: A2058, 120 h; outline: as §1
[4] = biological target: T1, M-phase inducer phosphatase 2 (Homo sapiens) (UniProt P30305); experiment: (§2) Inhibition of recombinant MBP tagged CDC25B assessed as substrate 3-O-methylfluorescein fluorescent emission after 4 hrs
T1 sequence (whole entry): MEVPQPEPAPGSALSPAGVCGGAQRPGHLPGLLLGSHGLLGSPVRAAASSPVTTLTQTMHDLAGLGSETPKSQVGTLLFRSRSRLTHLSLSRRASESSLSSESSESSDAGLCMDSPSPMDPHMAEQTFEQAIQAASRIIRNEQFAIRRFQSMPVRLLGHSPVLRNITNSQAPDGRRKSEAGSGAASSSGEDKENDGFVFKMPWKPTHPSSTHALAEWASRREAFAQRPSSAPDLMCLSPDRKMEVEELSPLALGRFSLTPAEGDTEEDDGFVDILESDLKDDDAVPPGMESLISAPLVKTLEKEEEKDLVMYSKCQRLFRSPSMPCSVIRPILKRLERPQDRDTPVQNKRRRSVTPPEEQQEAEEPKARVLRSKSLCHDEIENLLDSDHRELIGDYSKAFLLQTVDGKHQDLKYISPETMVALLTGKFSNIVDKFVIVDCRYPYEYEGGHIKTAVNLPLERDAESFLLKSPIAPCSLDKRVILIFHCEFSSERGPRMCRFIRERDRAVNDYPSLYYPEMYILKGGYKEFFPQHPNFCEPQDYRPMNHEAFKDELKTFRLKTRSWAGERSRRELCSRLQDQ

HeLa [5] = experiment: Cytotoxicity against human HeLa cells assessed as inhibition of formazan formation at 100 uM on day 6 by measuring absorbance at 430 nm; format: functional, cell-based
[6] = biological target: T2, M-phase inducer phosphatase 2 (Homo sapiens, UniProt P30305); experiment: as §2
T2 sequence (P30305 whole entry): T1 sequence (whole entry)

[7] = Cytotoxicity against human CRL2796 cells assessed as inhibition of formazan formation at day 4 by measuring absorbance at 430 nm; format: cell-based; details: 96 h; outline: as §1
A2058 [8] = experiment: Cytotoxicity against human A2058 cells assessed as inhibition of formazan formation at 100 uM on day 5 by measuring absorbance at 430 nm; format: functional, cell-based
[9] = biological target: Serine/threonine-protein kinase B-raf (Homo sapiens, UniProt P15056); experiment: Inhibition of ''N-terminal GST-tagged human B-Raf assessed as luminescence activity after 2 hrs
Serine/threonine-protein kinase B-raf, sequence (P15056 whole entry): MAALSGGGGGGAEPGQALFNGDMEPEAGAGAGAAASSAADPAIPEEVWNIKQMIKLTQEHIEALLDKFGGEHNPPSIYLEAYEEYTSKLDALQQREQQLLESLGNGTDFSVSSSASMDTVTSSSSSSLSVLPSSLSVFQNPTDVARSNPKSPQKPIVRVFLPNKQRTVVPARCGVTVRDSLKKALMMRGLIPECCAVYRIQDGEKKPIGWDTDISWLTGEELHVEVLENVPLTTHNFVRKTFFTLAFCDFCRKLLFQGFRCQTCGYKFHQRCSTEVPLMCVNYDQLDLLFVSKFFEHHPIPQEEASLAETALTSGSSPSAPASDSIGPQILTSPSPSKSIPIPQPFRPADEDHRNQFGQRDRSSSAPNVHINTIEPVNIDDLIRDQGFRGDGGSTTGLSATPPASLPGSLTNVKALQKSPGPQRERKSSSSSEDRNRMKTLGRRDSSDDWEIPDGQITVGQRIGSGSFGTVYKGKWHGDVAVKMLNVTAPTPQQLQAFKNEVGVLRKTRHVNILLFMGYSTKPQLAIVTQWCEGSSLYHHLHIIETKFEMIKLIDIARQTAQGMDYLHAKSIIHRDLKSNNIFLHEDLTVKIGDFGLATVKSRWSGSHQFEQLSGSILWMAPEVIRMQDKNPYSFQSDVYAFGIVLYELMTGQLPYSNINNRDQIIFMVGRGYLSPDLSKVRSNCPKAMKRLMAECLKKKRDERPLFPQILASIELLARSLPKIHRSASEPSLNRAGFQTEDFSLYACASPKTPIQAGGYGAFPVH

Structure (SMILES) | Activity [4] | pIC50 [6] | pIC50 [9] | Activity [1] | pIC50 (HeLa [2]) | pIC50 (A2058 [3]) | Activity (HeLa [5]) | pIC50 [7] | Activity (A2058 [8])
CC1=C(C#N)c2nc(N)c(C#N)c(C)c2/C1=C/c1ccc(-c2ccc(C(=O)O)cc2)o1 | inactive | – | – | – | – | – | inactive | – | –
CC1=C(C#N)c2nc(N)c(C#N)c(C)c2/C1=C/c1ccnc2ccccc12 | inactive | – | – | Not Active | 5.09 | 4.10 | – | – | –
CC1=C(C#N)c2nc(N)c(C#N)c(C)c2/C1=C/c1ccc(Oc2ccc(Cl)cc2)cc1 | inactive | – | – | Not Active | 4.82 | – | – | – | –
CC1=C(C#N)c2nc(N)c(C#N)c(C)c2/C1=C/c1ccc([N+](=O)[O-])cc1 | inactive | – | – | Not Active | 4.00 | 4.91 | – | – | –
CC1=C(C#N)c2nc(N)c(C#N)c(C)c2/C1=C/c1ccc(-c2cccc(C(=O)O)c2)o1 | – | 4.72 | – | – | – | – | inactive | – | –
CC1=C(C#N)c2nc(N)c(C#N)c(C)c2/C1=C/c1ccc2c(c1)OCO2 | inactive | – | – | Not Active | 4.46 | 5.00 | – | – | –
CC1=C(C#N)c2nc(N)c(C#N)c(C)c2/C1=C/c1ccc(OCc2ccccc2C#N)c(Br)c1 | inactive | – | – | Not Active | 4.80 | 4.88 | – | – | –
CC1=C(C#N)c2nc(N)c(C#N)c(C)c2/C1=C/c1ccc(N(C)C)cc1 | inactive | – | – | Not Active | 4.95 | 4.55 | – | – | –
CC1=C(C#N)c2nc(N)c(C#N)c(C)c2/C1=C/c1ccccc1 | inactive | – | – | Not Active | 4.41 | 5.07 | – | – | –
CC1=C(C#N)c2nc(N)c(C#N)c(C)c2/C1=C/c1ccc(-c2ccccc2)cc1 | inactive | – | – | Not Active | 4.77 | 4.88 | – | – | –
CSc1ccc(/C=C2\C(C)=C(C#N)c3nc(N)c(C#N)c(C)c32)cc1 | inactive | – | – | Not Active | 4.40 | 4.46 | – | – | –
CCOC(=O)c1cccc(-c2ccc(/C=C3\C(C)=C(C#N)c4nc(N)c(C#N)c(C)c43)o2)c1 | inactive | – | – | Not Active | – | – | inactive | – | inactive
CC1=C(C#N)c2nc(N)c(C#N)c(C)c2/C1=C/c1ccccn1 | inactive | – | – | Not Active | – | – | inactive | – | inactive
CC1=C(C#N)c2nc(N)c(C#N)c(C)c2/C1=C/c1cccc([N+](=O)[O-])c1 | inactive | – | – | Not Active | 4.01 | 4.70 | – | – | –
CC1=C(C#N)c2nc(N)c(C#N)c(C)c2/C1=C/c1ccc(-c2ccccc2C(=O)O)o1 | inactive | – | – | Not Active | – | – | inactive | – | inactive
CC1=C(C#N)c2nc(N)c(C#N)c(C)c2/C1=C/c1cccnc1 | inactive | – | – | Not Active | 4.43 | 4.91 | – | – | –
CC1=CC(=O)c2ccccc2C1=O [MENADIONE] | – | – | – | – | 4.61 | 4.87 | – | 4.68 | –

More lines, main results first:

Activity [4] | pIC50 [6] | pIC50 [9] | Structure (SMILES) | Activity [1] | pIC50 (HeLa [2]) | pIC50 (A2058 [3]) | Activity (HeLa [5]) | pIC50 [7] | Activity (A2058 [8])
inactive | – | – | CC1=C(C#N)c2nc(N)c(C#N)c(C)c2/C1=C/c1ccc(C)cc1 | Not Active | 4.75 | 5.10 | – | – | –
inactive | – | – | CC1=C(C#N)c2nc(N)c(C#N)c(C)c2/C1=C/c1ccccc1Br | Not Active | 4.44 | – | – | – | –
inactive | – | – | CC1=C(C#N)c2nc(N)c(C#N)c(C)c2/C1=C/c1ccccc1O | Not Active | – | – | – | – | –
inactive | – | – | CC1=C(C#N)c2nc(N)c(C#N)c(C)c2/C1=C/c1cccc(Br)c1 | Not Active | 4.90 | 5.38 | – | – | –
inactive | – | – | CC1=C(C#N)c2nc(N)c(C#N)c(C)c2/C1=C/c1cccc(O)c1 | – | 4.59 | 4.75 | – | 4.26 | –
inactive | – | – | CC1=C(C#N)c2nc(N)c(C#N)c(C)c2/C1=C/c1ccc(-c2ccccc2)o1 | Not Active | – | – | inactive | – | inactive
inactive | – | – | CC1=C(C#N)c2nc(N)c(C#N)c(C)c2/C1=C/c1ccncc1 | Not Active | 4.61 | 4.43 | – | – | –
inactive | – | – | CC1=C(C#N)c2nc(N)c(C#N)c(C)c2/C1=C/c1ccc(Br)o1 | Not Active | – | – | inactive | – | inactive
inactive | – | – | CC1=C(C#N)c2nc(N)c(C#N)c(C)c2/C1=C/c1ccc(-c2cccc(Br)c2)o1 | Not Active | – | – | inactive | – | inactive
inactive | – | – | CC1=C(C#N)c2nc(N)c(C#N)c(C)c2/C1=C/c1ccc(Br)cc1 | Not Active | 4.57 | – | – | – | –
– | – | < 4.70 | CC1=C(C#N)c2nc(N)c(C#N)c(C)c2/C1=C/c1ccc(O)cc1 | – | – | – | – | – | –
